# Laboratory results published in ChEMBL document CHEMBL1122991, “[(Aminomethyl)aryloxy]acetic acid esters. A new class of high-ceiling diuretics. 4. Substituted 6,7-dichloro-2,3-dihydrobenzofurans derived by ring annelation” (1985).
# Calls of active or inactive are those of the source. No cut-off for these calls is given here.
# Assays:
# Rattus norvegicus [1] = experiment: Natriuretic potency was evaluated as oral dose required to produce an excretion of 2 mequiv of Na+/Kg of rat body weight; type: functional
# Method in brief: (§1)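 Oral gavage in female rats fed glucose and water overnight. DOCA 5 mg sc is given 2 h before dosing, and rats are loaded with isotonic NaCl-KCl (40:60) to 3% body weight right after dosing. Na+ excretion is collected over 4 h, four rats/dose. ED2 is taken from a linear regression of Na+ excretion vs log dose.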
# Rattus norvegicus [2] = experiment: Natriuretic potency was evaluated as oral dose required to produce an excretion of 2 mequiv of Na+/Kg of rat body weight, ED2 value based on N=4 rats/dose; type: functional; method in brief: as §1
# Canis familiaris = experiment: Natriuretic potency was evaluated as oral dose required to produce an excretion of 2 mequiv of Na+/Kg of dog body weight, ED5 value based on N=2 dogs/dose; type: functional, Canis lupus familiaris
# Method in brief: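 Conscious nonloaded female dogs dosed orally, two dogs/dose. ED5 is derived from a linear regression of Na+ excretion vs log dose.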
# Rattus norvegicus [3] = experiment: Natriuretic potency was evaluated as oral dose required to produce an excretion of 2 mequiv of Na+/Kg of rat body weight; IA means Inactive; type: functional, organism-based; method in brief: as §1
# Rattus norvegicus [4] = species: Rattus norvegicus; experiment: Fractional delivery of Na+ to puncture site (percent of filtered load) of early distal tubular segments in the exposed kidney; type: functional
# Method in brief: (§2)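 Male adult Sprague-Dawley rats prepared for free-flow micropuncture, infused with Ringer's solution at 2 mL/100 g per h plus [3H]inulin (100 μCi/h). Early and late distal tubular fluid sampled from the exposed kidney during control periods and after a single iv bolus of 0.1 mg/kg given over 20–30 s. Control and treated groups compared by unpaired t test.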
# Rattus norvegicus [5] = species: Rattus norvegicus; experiment: Fractional delivery of Na+ to puncture site (percent of filtered load) of late distal tubular segments in the exposed kidney; type: functional; method in brief: as §2
# Rattus norvegicus [6] = species: Rattus norvegicus; experiment: Na+ concentration in plasma sample of rat; type: functional, organism-based
# Method in brief: (§3)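 Male adult Sprague-Dawley rats infused with Ringer's solution at 2 mL/100 g per h plus [3H]inulin (100 μCi/h). Two 30-min urine collections with midpoint blood samples form the control period. A single iv bolus of 0.1 mg/kg is given over 20–30 s, and 30 min later two more 30-min periods follow, with iv fluid replacement. Urine volume, Na+, K+ and inulin counts are measured, and GFR and fractional excretion are calculated by standard formulae. Paired t test, n = 8.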
# Rattus norvegicus [7] = species: Rattus norvegicus; experiment: Fractional delivery of K+ to puncture site (percent of filtered load) of early distal tubular segments in the exposed kidney; type: functional; method in brief: as §2
# Rattus norvegicus [8] = species: Rattus norvegicus; experiment: Tubular fluid-to-plasma concentration ratio for inulin of late distal tubular segments in the exposed kidney; type: functional; method in brief: as §2
# Rattus norvegicus [9] = species: Rattus norvegicus; experiment: Fractional excretion of K+ (percent of filtered load) in rat; type: functional; method in brief: as §3
# Rattus norvegicus [10] = species: Rattus norvegicus; experiment: Single nephron glomerular filtration rate of late distal tubular segments in the exposed kidney; type: functional; method in brief: as §2
# Rattus norvegicus [11] = species: Rattus norvegicus; experiment: Fractional delivery of K+ to puncture site (percent of filtered load) of late distal tubular segments in the exposed kidney; type: functional; method in brief: as §2
# Rattus norvegicus [12] = species: Rattus norvegicus; experiment: Fractional excretion of Na+ (percent of filtered load) in rat; type: functional; method in brief: as §3
# Rattus norvegicus [13] = species: Rattus norvegicus; experiment: Single nephron glomerular filtration rate of early distal tubular segments in the exposed kidney; type: functional; method in brief: as §2
# Rattus norvegicus [14] = species: Rattus norvegicus; experiment: K+ concentration in plasma sample of rat; type: functional, organism-based; method in brief: as §3
# Rattus norvegicus [15] = species: Rattus norvegicus; experiment: Urine flow rate of early distal tubular segments in the exposed kidney; type: functional; method in brief: as §2
# Rattus norvegicus [16] = species: Rattus norvegicus; experiment: Urine flow rate per kidney was evaluated in rat; type: functional; method in brief: as §3
# Rattus norvegicus [17] = species: Rattus norvegicus; experiment: Urine flow rate of late distal tubular segments in the exposed kidney; type: functional; method in brief: as §2
# Rattus norvegicus [18] = species: Rattus norvegicus; experiment: Urine-to-plasma concentration ratio for inulin in rat; type: functional; method in brief: as §3
# Rattus norvegicus [19] = species: Rattus norvegicus; experiment: Glomerular filtration rate (per one kidney) per 100 g body weight of rat; type: functional; method in brief: as §3
# Rattus norvegicus [20] = species: Rattus norvegicus; experiment: Tubular fluid-to-plasma concentration ratio for inulin of early distal tubular segments in the exposed kidney; type: functional; method in brief: as §2
# [21] = Ratio of number of tubules/number of rats of late distal tubular segments in the exposed kidney; type: functional
smiles,measurement,setting,value
NCc1cc(C(=O)c2cc3c(c(Cl)c2Cl)OC(CO)C3)ccc1O (centres undefined),ED2,Rattus norvegicus [1],0.95 mg/kg
CCOC(=O)C1Cc2cc(Cc3cc(CN)c(O)c(CN)c3)c(Cl)c(Cl)c2O1 (centres undefined),ED2,Rattus norvegicus [1],49 mg/kg
NS(=O)(=O)c1cc(C(=O)O)cc(N2CCCC2)c1Oc1ccccc1 [PIRETANIDE],ED2,Rattus norvegicus [2],0.89 mg/kg
same,ED5,Canis familiaris,0.25 mg/kg
CCOC(=O)C1Cc2cc(C(=O)c3cc(Cl)c(O)c(CN)c3)c(Cl)c(Cl)c2O1 (centres undefined),ED2,Rattus norvegicus [1],21.5 mg/kg
NCc1cc(C(=O)c2cc3c(c(Cl)c2Cl)OC(C(N)=O)C3)ccc1O (centres undefined),ED2,Rattus norvegicus [1],2.95 mg/kg
CCOC(=O)C1Cc2cc(C(=O)c3cc(CN(C)C)c(O)c(CN(C)C)c3)c(Cl)c(Cl)c2O1 (centres undefined),ED2,Rattus norvegicus [1],1.82 mg/kg
NCc1cc(C(=O)c2cc3c(c(Cl)c2Cl)OC(C(=O)O)C3)ccc1O (centres undefined),ED2,Rattus norvegicus [3],inactive
CCOC(=O)C1Cc2cc(C(=O)c3ccc(O)c(CN)c3)c(Cl)c(Cl)c2O1 (centres undefined),FD,Rattus norvegicus [4],13.6%
same,FD,Rattus norvegicus [5],8.1%
same,Plasma,Rattus norvegicus [6],144 mM
same,FD,Rattus norvegicus [7],23%
same,TF/P,Rattus norvegicus [8],8.48
same,FE,Rattus norvegicus [9],54.6%
same,SNGFR,Rattus norvegicus [10],33.9 nL/min
same,FD,Rattus norvegicus [11],23.6%
same,FE,Rattus norvegicus [12],6.3%
same,SNGFR,Rattus norvegicus [13],35.7 nL/min
same,Plasma,Rattus norvegicus [14],3.57 mM
same,Rate,Rattus norvegicus [15],8.2 nL/min
same,Rate,Rattus norvegicus [16],67.6 µL/min
same,ED2,Rattus norvegicus [2],0.12 mg/kg
same,Rate,Rattus norvegicus [17],4.6 nL/min
same,U/P,Rattus norvegicus [18],19.7
same,GFR,Rattus norvegicus [19],0.46 mL/min
same,ED5,Canis familiaris,0.11 mg/kg
same,TF/P,Rattus norvegicus [20],4.39
same,Ratio,[21],8
CCCCNc1cc(C(=O)O)cc(S(N)(=O)=O)c1Oc1ccccc1 [BUMETANIDE],ED2,Rattus norvegicus [2],8.5 mg/kg
same,ED5,Canis familiaris,0.15 mg/kg
CCOC(=O)C1Cc2cc(Cc3ccc(O)c(CN)c3)c(Cl)c(Cl)c2O1 (centres undefined),ED2,Rattus norvegicus [1],8 mg/kg
NS(=O)(=O)c1cc(C(=O)O)c(NCc2ccco2)cc1Cl [FUROSEMIDE],ED2,Rattus norvegicus [2],9.5 mg/kg
same,ED5,Canis familiaris,3.5 mg/kg
NCc1cc(Cc2cc3c(c(Cl)c2Cl)OC(CO)C3)ccc1O (centres undefined),ED2,Rattus norvegicus [1],10.2 mg/kg
